Drawing on ChEMBL document CHEMBL1154696, “Synthesis and antitumor evaluation of analogues of the marine pyrroloiminoquinone tsitsikammamines” (Eur J Med Chem, 2010), this text covers IC50 and Activity for 22 compounds.

Activity calls are given as the source filed them. The calls are words filed in the database; no cut-off is given here.

Test system in the first series: not listed separately
The series can be described thus: Cytotoxicity against human U373 cells after 72 hrs by MTT assay. It is filed as functional, cell-based, U-373MG ATCC. The note with it: U373 MG. The procedure, abridged: (§1)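 Cells plated at 10,000 to 40,000 cells/mL, depending on cell type, and incubated 24 h before treatment. Growth was read after 72 h culture with or without compound. MTT reduction to formazan by living cells was read by spectrophotometry at 570 nm with a 630 nm reference. IC50 growth inhibitory concentrations were derived. NHDF and Wi38 are normal human fibroblasts.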
(Formazan colour is commonly taken as a measure of viable cells.)
On to `COc1ccc(C2C=NC3=C2C(=O)c2cc[nH]c2C3=O)cc1` (stereo unspecified), for which the IC50 (commonly the point on the concentration scale where inhibition reaches its midpoint) was found to be 7.6 µM.

Turning to `COc1ccc(C2CNC3=C2C(=O)c2c4c(cn2S(=O)(=O)c2ccc(C)cc2)CCN=C34)cc1` (stereo unspecified), the midpoint of inhibition, the IC50, lay at 30.5 µM.

`COc1ccc(-c2c[nH]c3c2C(=O)c2c(c(CCN)cn2S(=O)(=O)c2ccc(C)cc2)C3=O)cc1` gave an IC50 of 8.5 µM.

On to `O=C1c2[nH]cc3c2C(=NCC3)c2[nH]cc(-c3ccc(O)cc3)c21`, for which half-maximal inhibition (IC50) was put at 62.2 µM.

The compound `O=C1c2[nH]cc3c2C(=NCC3)c2c(-c3ccc(O)cc3)c[nH]c21` [TSITSIKAMMAMINE A] yielded an IC50 of 18.1 µM.

Compound `COc1ccc(C(O)CNC2=CC(=O)c3ccn(S(=O)(=O)c4ccc(C)cc4)c3C2=O)cc1` (stereo unspecified) had an IC50 of 29.2 µM.

Compound `COc1ccc(C2CNC3=C2C(=O)c2ccn(S(=O)(=O)c4ccc(C)cc4)c2C3=O)cc1` (stereo unspecified) registered an IC50 of 47.2 µM.

The compound `COc1ccc(-c2c[nH]c3c2C(=O)c2c(CCN)cn(S(=O)(=O)c4ccc(C)cc4)c2C3=O)cc1` yielded an IC50 of 3.2 µM.

As to `O=C1C2=C(N=CC2c2ccc(O)cc2)C(=O)c2[nH]ccc21` (stereo unspecified), the IC50 is over 100 µM.

Take `COc1ccc(-c2c[nH]c3c2C(=O)c2[nH]ccc2C3=O)cc1`: the IC50 is over 100 µM.

As to `COc1ccc(-c2c[nH]c3c2C(=O)c2ccn(S(=O)(=O)c4ccc(C)cc4)c2C3=O)cc1`, the IC50 was over 100 µM.

`COc1ccc(C2CNC3=C2C2=NCCc4cn(S(=O)(=O)c5ccc(C)cc5)c(c42)C3=O)cc1` (stereo unspecified) showed an IC50 of 18.3 µM.

Consider `COc1ccc(-c2c[nH]c3c2C2=NCCc4c[nH]c(c42)C3=O)cc1`, for which the IC50 was over 100 µM.

`COc1ccc(-c2c[nH]c3c2C(=O)c2[nH]cc4ccnc-3c24)cc1` gave a half-inhibitory concentration (IC50) of over 100 µM.

For `COc1ccc(-c2c[nH]c3c2C(=O)c2c4c(cn2S(=O)(=O)c2ccc(C)cc2)CCN=C34)cc1`, inhibition was half-maximal at 41.4 µM (IC50).

`COc1ccc(C2CNC3=C2C(=O)c2c(ccn2S(=O)(=O)c2ccc(C)cc2)C3=O)cc1` (stereo unspecified) returned an IC50 of 51.9 µM.

In turn, `COc1ccc(-c2c[nH]c3c2C(=O)c2c(ccn2S(=O)(=O)c2ccc(C)cc2)C3=O)cc1` showed an IC50 of 48.2 µM.

`COc1ccc(C(O)CNC2=CC(=O)c3c(ccn3S(=O)(=O)c3ccc(C)cc3)C2=O)cc1` (stereo unspecified): the IC50 was determined as 56.4 µM.

The compound `COc1ccc(-c2c[nH]c3c2-c2nccc4c[nH]c(c24)C3=O)cc1` registered an IC50 of 97.8 µM.

Take `COc1ccc(-c2c[nH]c3c2C(=O)c2[nH]cc4c2C3=NCC4)cc1`: the IC50 turned out to be 4.1 µM.

Consider `O=C1c2cc[nH]c2C(=O)c2c(-c3ccc(O)cc3)c[nH]c21`, for which the midpoint of inhibition, the IC50, lay at 37 µM.

Compound `COc1ccc(-c2c[nH]c3c2C2=NCCc4cn(S(=O)(=O)c5ccc(C)cc5)c(c42)C3=O)cc1` yielded an IC50 of 57.4 µM.

The subject of another series is PC-3. The series can be described thus: Cytotoxicity against human PC3 cells after 72 hrs by MTT assay. It is filed as functional, cell-based. The following applies: PC-3, 72 h. The procedure, abridged:
as §1
`COc1ccc(C2C=NC3=C2C(=O)c2cc[nH]c2C3=O)cc1` (stereo unspecified) gave an IC50 of over 100 µM.

On to `COc1ccc(C2CNC3=C2C(=O)c2c4c(cn2S(=O)(=O)c2ccc(C)cc2)CCN=C34)cc1` (stereo unspecified), for which the midpoint of inhibition, the IC50, lay at 20.5 µM.

For the compound `COc1ccc(-c2c[nH]c3c2C(=O)c2c(c(CCN)cn2S(=O)(=O)c2ccc(C)cc2)C3=O)cc1`, the IC50 was 31.3 µM.

With `O=C1c2[nH]cc3c2C(=NCC3)c2[nH]cc(-c3ccc(O)cc3)c21`, the IC50 stood at 63.7 µM.

Consider `O=C1c2[nH]cc3c2C(=NCC3)c2c(-c3ccc(O)cc3)c[nH]c21` [TSITSIKAMMAMINE A], for which 23 µM corresponded to half-maximal inhibition (IC50).

As to `COc1ccc(C(O)CNC2=CC(=O)c3ccn(S(=O)(=O)c4ccc(C)cc4)c3C2=O)cc1` (stereo unspecified), the IC50 was over 100 µM.

For the compound `COc1ccc(C2CNC3=C2C(=O)c2ccn(S(=O)(=O)c4ccc(C)cc4)c2C3=O)cc1` (stereo unspecified), the IC50 was determined as 37.5 µM.

`COc1ccc(-c2c[nH]c3c2C(=O)c2c(CCN)cn(S(=O)(=O)c4ccc(C)cc4)c2C3=O)cc1` gave an IC50 of 4.2 µM.

As for `O=C1C2=C(N=CC2c2ccc(O)cc2)C(=O)c2[nH]ccc21` (stereo unspecified), the IC50 was over 100 µM.

For `COc1ccc(-c2c[nH]c3c2C(=O)c2[nH]ccc2C3=O)cc1`, the IC50 was over 100 µM.

The compound `COc1ccc(-c2c[nH]c3c2C(=O)c2ccn(S(=O)(=O)c4ccc(C)cc4)c2C3=O)cc1` gave an IC50 of 24.6 µM.

In the case of `COc1ccc(C2CNC3=C2C2=NCCc4cn(S(=O)(=O)c5ccc(C)cc5)c(c42)C3=O)cc1` (stereo unspecified), the half-inhibitory concentration (IC50) stood at 20.5 µM.

The compound `COc1ccc(-c2c[nH]c3c2C2=NCCc4c[nH]c(c42)C3=O)cc1` displayed an IC50 of over 100 µM.

`COc1ccc(-c2c[nH]c3c2C(=O)c2[nH]cc4ccnc-3c24)cc1` had an IC50 of over 100 µM.

With `COc1ccc(-c2c[nH]c3c2C(=O)c2c4c(cn2S(=O)(=O)c2ccc(C)cc2)CCN=C34)cc1`, the IC50 is over 100 µM.

With `COc1ccc(C2CNC3=C2C(=O)c2c(ccn2S(=O)(=O)c2ccc(C)cc2)C3=O)cc1` (stereo unspecified), half-maximal inhibition (IC50) was put at 33.7 µM.

`COc1ccc(-c2c[nH]c3c2C(=O)c2c(ccn2S(=O)(=O)c2ccc(C)cc2)C3=O)cc1` registered an IC50 of 48.2 µM.

Compound `COc1ccc(C(O)CNC2=CC(=O)c3c(ccn3S(=O)(=O)c3ccc(C)cc3)C2=O)cc1` (stereo unspecified) displayed an IC50 of 37.3 µM.

As for `COc1ccc(-c2c[nH]c3c2-c2nccc4c[nH]c(c24)C3=O)cc1`, half-maximal inhibition (IC50) required 88.8 µM.

In the case of `COc1ccc(-c2c[nH]c3c2C(=O)c2[nH]cc4c2C3=NCC4)cc1`, the midpoint of inhibition, the IC50, lay at 55.7 µM.

With `O=C1c2cc[nH]c2C(=O)c2c(-c3ccc(O)cc3)c[nH]c21`, the IC50 was over 100 µM.

`COc1ccc(-c2c[nH]c3c2C2=NCCc4cn(S(=O)(=O)c5ccc(C)cc5)c(c42)C3=O)cc1` gave an IC50 of over 100 µM.

In another series the test system is U-373MG ATCC. The series can be described thus: Cytotoxicity against human apoptosis-resistant U373 cells at 5 uM after 2 hrs by computer-assisted phase contrast microscopy. The format is functional, cell-based.
Settings: not given
The method, boiled down:
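U373 glioblastoma cells were cultured with or without 5 μM compound. Morphology was followed by quantitative computer-assisted phase-contrast videomicroscopy at 100x and 400x magnification over about 2 h after compound addition, to tell cytotoxic from cytostatic effects.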
In the case of `COc1ccc(-c2c[nH]c3c2C(=O)c2c(CCN)cn(S(=O)(=O)c4ccc(C)cc4)c2C3=O)cc1`, the result was Active.

In another series the test system is NHDF. The series can be described thus: Cytotoxicity against human NHDF cells after 72 hrs by MTT assay. The format is cell-based.
Settings: not given
The procedure, abridged:
as §1
As for `COc1ccc(-c2c[nH]c3c2C(=O)c2c(c(CCN)cn2S(=O)(=O)c2ccc(C)cc2)C3=O)cc1`, the Activity entry is recorded as “Non-toxic”.

As for `COc1ccc(-c2c[nH]c3c2C(=O)c2c(CCN)cn(S(=O)(=O)c4ccc(C)cc4)c2C3=O)cc1`, the Activity result is on record as “Toxic”.

For another series, the system named is A549. The series can be described thus: Cytotoxicity against human A549 cells after 72 hrs by MTT assay. The following applies: A549, 72 h. The format is functional, cell-based. The method, boiled down: as §1
Consider `COc1ccc(C2C=NC3=C2C(=O)c2cc[nH]c2C3=O)cc1` (stereo unspecified), for which the IC50 was determined as 7.8 µM.

In the case of `COc1ccc(C2CNC3=C2C(=O)c2c4c(cn2S(=O)(=O)c2ccc(C)cc2)CCN=C34)cc1` (stereo unspecified), the half-maximal inhibitory concentration (IC50) was 25.9 µM.

The compound `COc1ccc(-c2c[nH]c3c2C(=O)c2c(c(CCN)cn2S(=O)(=O)c2ccc(C)cc2)C3=O)cc1` had an IC50 of 11.2 µM.

For `O=C1c2[nH]cc3c2C(=NCC3)c2[nH]cc(-c3ccc(O)cc3)c21`, it took 35.2 µM to reach half-maximal inhibition (IC50).

`O=C1c2[nH]cc3c2C(=NCC3)c2c(-c3ccc(O)cc3)c[nH]c21` [TSITSIKAMMAMINE A] had an IC50 of 15.6 µM.

In the case of `COc1ccc(C(O)CNC2=CC(=O)c3ccn(S(=O)(=O)c4ccc(C)cc4)c3C2=O)cc1` (stereo unspecified), the IC50 is over 100 µM.

For `COc1ccc(C2CNC3=C2C(=O)c2ccn(S(=O)(=O)c4ccc(C)cc4)c2C3=O)cc1` (stereo unspecified), 35.4 µM corresponded to half-maximal inhibition (IC50).

As for `COc1ccc(-c2c[nH]c3c2C(=O)c2c(CCN)cn(S(=O)(=O)c4ccc(C)cc4)c2C3=O)cc1`, the IC50 stood at 4.1 µM.

Regarding `O=C1C2=C(N=CC2c2ccc(O)cc2)C(=O)c2[nH]ccc21` (stereo unspecified), the IC50 is over 100 µM.

The compound `COc1ccc(-c2c[nH]c3c2C(=O)c2[nH]ccc2C3=O)cc1` came in with an IC50 of over 100 µM.

`COc1ccc(-c2c[nH]c3c2C(=O)c2ccn(S(=O)(=O)c4ccc(C)cc4)c2C3=O)cc1` came in with an IC50 of 77.6 µM.

`COc1ccc(C2CNC3=C2C2=NCCc4cn(S(=O)(=O)c5ccc(C)cc5)c(c42)C3=O)cc1` (stereo unspecified) displayed an IC50 of 9.7 µM.

Take `COc1ccc(-c2c[nH]c3c2C2=NCCc4c[nH]c(c42)C3=O)cc1`: the IC50 is over 100 µM.

The compound `COc1ccc(-c2c[nH]c3c2C(=O)c2[nH]cc4ccnc-3c24)cc1` displayed a concentration for half-maximal inhibition (IC50) of over 100 µM.

For the compound `COc1ccc(-c2c[nH]c3c2C(=O)c2c4c(cn2S(=O)(=O)c2ccc(C)cc2)CCN=C34)cc1`, the IC50 came out at 3.1 µM.

With `COc1ccc(C2CNC3=C2C(=O)c2c(ccn2S(=O)(=O)c2ccc(C)cc2)C3=O)cc1` (stereo unspecified), the midpoint of inhibition, the IC50, lay at 52.4 µM.

In turn, `COc1ccc(-c2c[nH]c3c2C(=O)c2c(ccn2S(=O)(=O)c2ccc(C)cc2)C3=O)cc1` gave an IC50 of 41.3 µM.

`COc1ccc(C(O)CNC2=CC(=O)c3c(ccn3S(=O)(=O)c3ccc(C)cc3)C2=O)cc1` (stereo unspecified): the IC50 was determined as 70.2 µM.

`COc1ccc(-c2c[nH]c3c2-c2nccc4c[nH]c(c24)C3=O)cc1` had an IC50 of 80.6 µM.

As to `COc1ccc(-c2c[nH]c3c2C(=O)c2[nH]cc4c2C3=NCC4)cc1`, half-maximal inhibition (IC50) was put at 38.1 µM.

Regarding `O=C1c2cc[nH]c2C(=O)c2c(-c3ccc(O)cc3)c[nH]c21`, it took 74.5 µM to reach half-maximal inhibition (IC50).

`COc1ccc(-c2c[nH]c3c2C2=NCCc4cn(S(=O)(=O)c5ccc(C)cc5)c(c42)C3=O)cc1` displayed an IC50 of 15.4 µM.

Test system in a further series: not listed separately
The series can be described thus: Cytotoxicity against human WI38 cells after 72 hrs by MTT assay. The format is cell-based. The following applies: wi-38, 72 h. The method, boiled down:
as §1
Turning to `COc1ccc(-c2c[nH]c3c2C(=O)c2c(c(CCN)cn2S(=O)(=O)c2ccc(C)cc2)C3=O)cc1`, the Activity entry is recorded as “Non-toxic”.

Regarding `COc1ccc(-c2c[nH]c3c2C(=O)c2c(CCN)cn(S(=O)(=O)c4ccc(C)cc4)c2C3=O)cc1`, the Activity result is reported as “Toxic”.
